Results published in ChEMBL document CHEMBL3352514, “Anti-cancer activity of carbamate derivatives of melampomagnolide B” (Bioorg Med Chem Lett, 2014).

Assays:
TK-10 = experiment: Growth inhibition of human TK10 cells; assay type: functional
Summary of the method: (§1)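 NCI 60-cell-line tumour panel. Compounds were first screened at a single concentration of 10 µM, then tested in 5-dose assays. Growth was read as the change in optical density, expressed as a percentage of control. GI50 is the concentration (µM) that halves cellular growth, and the values were taken from the NCI database.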

NCI-H522 = experiment: Growth inhibition of human NCI-H522 cells; assay type: functional; summary of the method: as §1
M14 = experiment: Growth inhibition of human M14 cells; assay type: functional; summary of the method: as §1
IGROV-1 = experiment: Growth inhibition of human IGROV1 cells; assay type: functional; summary of the method: as §1
[1] = Growth inhibition of human HOP92 cells; assay type: functional; conditions: HOP-92; summary of the method: as §1
[2] = Growth inhibition of human RXF393 cells; assay type: functional; conditions: RXF 393; summary of the method: as §1
MCF7 = experiment: Growth inhibition of human MCF7 cells; assay type: functional; summary of the method: as §1
[3] = Growth inhibition of human SF539 cells; assay type: functional; conditions: SF-539; summary of the method: as §1
[4] = Growth inhibition of human RPMI8226 cells; assay type: functional; conditions: RPMI-8226; summary of the method: as §1
SR = experiment: Growth inhibition of human SR cells; assay type: functional; summary of the method: as §1
[5] = Growth inhibition of human HCT116 cells; assay type: functional; conditions: HCT-116; summary of the method: as §1
HL-60(TB) = experiment: Growth inhibition of human HL-60(TB) cells; assay type: functional
Summary of the method: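 Tested in the NCI 60 human tumour cell line panel. Compounds were first screened at a single concentration of 10 µM, and hits were then run in a five-dose assay. Growth was read as the change in optical density, expressed as a percentage of control. GI50 is the concentration that halves cellular growth, taken from the NCI database.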

[6] = Growth inhibition of human COLO205 cells; assay type: functional; conditions: COLO 205; summary of the method: as §1
[7] = Growth inhibition of human LOXIMVI cells; assay type: functional; conditions: LOX IMVI; summary of the method: as §1
K562 = experiment: Growth inhibition of human K562 cells; assay type: functional; summary of the method: as §1
CAKI-1 = experiment: Growth inhibition of human CAKI-1 cells; assay type: functional; summary of the method: as §1
[8] = Growth inhibition of human BT549 cells; assay type: functional; conditions: BT-549; summary of the method: as §1
MDA-MB-468 = experiment: Growth inhibition of human MDA-MB-468 cells; assay type: functional; summary of the method: as §1
[9] = Half life in human plasma; assay type: ADME, cell-free
T47D = experiment: Growth inhibition of human T47D cells; assay type: functional; summary of the method: as §1
CCRF-CEM = experiment: Growth inhibition of human CCRF-CEM cells; assay type: functional; summary of the method: as §1
[10] = Growth inhibition of human MOLT4 cells; assay type: functional; conditions: MOLT-4; summary of the method: as §1
ACHN = experiment: Growth inhibition of human ACHN cells; assay type: functional; summary of the method: as §1
DU-145 = experiment: Growth inhibition of human DU145 cells; assay type: functional; summary of the method: as §1
SNB-75 = experiment: Growth inhibition of human SNB75 cells; assay type: functional; summary of the method: as §1
SW-620 = experiment: Growth inhibition of human SW620 cells; assay type: functional; summary of the method: as §1
[11] = Growth inhibition of human OVCAR3 cells; assay type: functional; conditions: OVCAR-3; summary of the method: as §1
MDA-MB-435 = experiment: Growth inhibition of human MDA-MB-435 cells; assay type: functional; summary of the method: as §1
Malme-3M = experiment: Growth inhibition of human MALME-3M cells; assay type: functional; summary of the method: as §1

| SMILES | GI50 (TK-10) [µM] | GI50 (NCI-H522) [nM] | GI50 (M14) [µM] | GI50 (IGROV-1) [µM] | GI50 [1] [nM] | GI50 [2] [nM] | GI50 (MCF7) [µM] | GI50 [3] [µM] | GI50 [4] [µM] | GI50 [5] [nM] | GI50 [6] [µM] | GI50 [7] [µM] | GI50 (CAKI-1) [µM] | GI50 [8] [µM] | GI50 (T47D) [µM] | GI50 (CCRF-CEM) [nM] | GI50 [10] [µM] | GI50 (ACHN) [µM] | GI50 (DU-145) [µM] | GI50 (SW-620) [µM] | also measured |
| --- | --- | --- | --- | --- | --- | --- | --- | --- | --- | --- | --- | --- | --- | --- | --- | --- | --- | --- | --- | --- | --- |
| C=C1C(=O)O[C@H]2[C@H]1CC/C(COC(=O)N1CCC(F)(F)CC1)=C\CC[C@@]1(C)O[C@@H]21 | 2.6 | 1250 | 2.84 | 2.31 | 1450 | 1200 | 1.62 | 1.98 | 1.98 | 1410 | 2.06 | 2.23 | 2.03 | 2.69 | 3.07 | 680 | 2.05 | 1.79 | 2.44 | 1.46 | GI50 (SR): 1.38 µM; GI50 (HL-60(TB)): 2040 nM; GI50 (K562): 3.45 µM; GI50 (MDA-MB-468): 570 nM; half-life [9]: 480 min; GI50 (SNB-75): 6.13 µM; GI50 [11]: 1.69 µM; GI50 (MDA-MB-435): 0.46 µM; GI50 (Malme-3M): 1.9 µM |
| C=C1C(=O)O[C@H]2[C@H]1CC/C(COC(=O)NCCN1CCCC1)=C\CC[C@@]1(C)O[C@@H]21 | 3.11 | 1780 | 9.65 | 4.09 | 2250 | 4080 | 3.91 | 15 | 8.71 | 3180 | 4.78 | 7.88 | 6.86 | 4.75 | 4.86 | 2490 | 3.48 | 3.8 | 7.42 | 3.46 | GI50 (SR): 10.2 µM; GI50 (HL-60(TB)): 4150 nM; GI50 (K562): 3.26 µM; GI50 (MDA-MB-468): 2300 nM; half-life [9]: 100 min; GI50 (SNB-75): 18 µM; GI50 [11]: 8.41 µM; GI50 (MDA-MB-435): 6.56 µM; GI50 (Malme-3M): 4.18 µM |
| C=C1C(=O)O[C@H]2[C@H]1CC/C(COC(=O)NCCc1ccccn1)=C\CC[C@@]1(C)O[C@@H]21 | 3.78 | 1640 | 5.58 | 14.4 | 2250 | 2220 | 2.85 | 5.77 | 8.2 | 1890 | 3.54 | 4.96 | 2.88 | 2.6 | 6.19 | 2650 | 5.54 | 2.75 | 4.59 | 3.13 | GI50 (SR): 4.1 µM; GI50 (MDA-MB-468): 3220 nM; half-life [9]: 100 min; GI50 (SNB-75): 3.78 µM; GI50 (MDA-MB-435): 6.01 µM; GI50 (Malme-3M): 7.52 µM |
| C=C1C(=O)O[C@H]2[C@H]1CC/C(COC(=O)NCCN1CCOCC1)=C\CC[C@@]1(C)O[C@@H]21 | 3.93 | 2130 | 7.97 | 3.49 | 2300 | 3000 | 3.54 | 14.4 | 5.72 | 2870 | 8.89 | 4.84 | 4.31 | 4.99 | 6.32 | 3030 | 5 | 3.74 | 3.74 | 3.48 | GI50 (SR): 3.65 µM; GI50 (HL-60(TB)): 3590 nM; GI50 (K562): 3.37 µM; GI50 (MDA-MB-468): 3260 nM; half-life [9]: 100 min; GI50 (SNB-75): 19.5 µM; GI50 [11]: 6.2 µM; GI50 (MDA-MB-435): 5.89 µM; GI50 (Malme-3M): 6.12 µM |
| C=C1C(=O)O[C@H]2[C@H]1CC/C(COC(=O)Nc1n[nH]c(SC)n1)=C\CC[C@@]1(C)O[C@@H]21 | 2.51 | 1260 | 1.59 | 3.66 | 650 | 900 | 1.33 | 1.76 | 2.57 | 1130 | 1.79 | 1.95 | 1.99 | 1.47 | 2.23 | 620 | 2.32 | 1.75 | 3.49 | 1.12 | GI50 (SR): 2.36 µM; GI50 (MDA-MB-468): 1290 nM; half-life [9]: 100 min; GI50 (SNB-75): 1.71 µM; GI50 (MDA-MB-435): 2.24 µM; GI50 (Malme-3M): 2.32 µM |
| C=C1C(=O)O[C@@H]2C3O[C@]3(C)CC/C=C(\C)CC[C@@H]12 (stereo not given in full) | – | – | – | – | – | – | – | – | – | 10000 | – | – | 10 | – | – | – | – | – | – | – | – |
| C/C1=C\CC[C@@]2(C)O[C@@H]2[C@H]2OC(=O)C(CN(C)C)[C@@H]2CC1 (stereo not given in full) [DIMETHYLAMINOPARTHENOLIDE] | 3.16 | 2510 | 15.8 | 19.9 | 10000 | 15800 | 5.01 | 2.51 | 2.51 | 5010 | 31.6 | 10 | 12.5 | 5.01 | 39.8 | 1990 | 3.16 | 15.8 | 5.01 | 3.98 | GI50 (HL-60(TB)): 1580 nM; GI50 (K562): 2.51 µM; GI50 [11]: 12.5 µM; GI50 (MDA-MB-435): 7.94 µM |
